The source made the active and inactive calls. The calls are words filed in the database; no cut-off is given here.

In assay [1] the test system is Mus musculus. Briefly: Spontaneous motor activity in ICR mouse at 50 mg/kg, po. The format is functional, organism-based. On the set-up: dose 50 mg/kg. A digest of the protocol: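 Locomotion of male ICR mice measured 1 h after day-5 oral dose (0.3% CMCNa suspension, daily for 5 days) with an automated activity meter in an open field (35 cm diameter); 3 min adaptation, then counts over 6 min; n=10; means ± SEM compared with vehicle by ANOVA/Dunnett.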

For assay [2], the system named is Mus musculus. Put plainly: Antidepressant activity in ICR mouse assessed as reduction of immobility time at 50 mg/kg, po after 5 days by forced swimming test. More on the design: scale not given: the % may be the effect or the level left. The format is functional. The method, boiled down:
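Male ICR mice (18-22 g), housed a week on 12:12 h light-dark cycle; saponins suspended in 0.3% CMCNa, given orally once daily for 5 days; vehicle controls 5 days, fluoxetine (10 mg/kg) once on day 5. 1 h after last dose, mouse placed in water (24 °C, 10 cm deep) 6 min; immobility scored over final 4 min by blinded observer; n=10; means ± SEM, ANOVA/Dunnett.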

Assay [3] concerns Mus musculus. Put plainly: Antidepressant activity in ICR mouse assessed as reduction of immobility time at 50 mg/kg, po after 5 days by tail suspension test. The format is functional. More on the design: scale not given: the % may be the effect or the level left. The method, boiled down: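 Male ICR mice (18-22 g); compounds in 0.3% CMCNa dosed orally daily for 5 days, fluoxetine (10 mg/kg) once on day 5, vehicle group 5 days. One hour after day-5 dose, mouse hung by tail from lever 30 cm high for 6 min; immobility in later 4 min recorded by observer; n=10; one-way ANOVA then Dunnett's t-test.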

Regarding `CC(C)=CC1C[C@](C)(O)[C@@H]2[C@@H]3CC[C@@H]4[C@@]5(C)CC[C@H](O[C@@H]6OC[C@H](O)[C@H](O[C@@H]7O[C@H](CO)[C@@H](O)[C@H](O)[C@H]7O)[C@H]6O[C@@H]6O[C@@H](CO)[C@H](O)[C@H]6O)C(C)(C)[C@@H]5CC[C@@]4(C)[C@]34CO[C@@]2(C4)O1` (some centres undefined) [BACOPASIDE VII], the result in assay [1] was inactive. Besides, the values for the Activity in assay [2] and in assay [3] were 20% and 8%, respectively.
As to `CC(C)=C[C@@H]1CO[C@]23C[C@@]4(CO2)[C@@H](CC[C@@H]2[C@@]5(C)CC[C@H](O[C@H]6OC[C@H](O)[C@H](O[C@H]7O[C@H](COS(=O)(=O)O)[C@@H](O)[C@H](O)[C@H]7O)[C@H]6O[C@@H]6O[C@@H](CO)[C@H](O)[C@H]6O)C(C)(C)[C@@H]5CC[C@]24C)[C@H]3[C@@]1(C)O` [BACOPASIDE I], the outcome in assay [1] was inactive. In addition, the Activity was 75% in assay [2] and 61% in assay [3].
For `CC(C)=C[C@@H]1CO[C@]23C[C@@]4(CO2)[C@@H](CC[C@@H]2[C@@]5(C)CC[C@H](O[C@H]6OC[C@H](O)[C@H](O[C@H]7O[C@H](CO)[C@H](O)[C@H](O)[C@H]7O)[C@H]6O[C@@H]6O[C@@H](CO)[C@H](O)[C@H]6O)C(C)(C)[C@@H]5CC[C@]24C)[C@H]3[C@@]1(C)O` [BACOPASAPONSIN C], the outcome in assay [1] was inactive. The Activity in assay [2] was determined as 63%; in assay [3], 47%.

The values above are taken from ChEMBL document CHEMBL1142117, “Triterpene saponins from Bacopa monnieri and their antidepressant effects in two mice models” (2007).
